Test results published in ChEMBL document CHEMBL1159037, “Synthesis and biological evaluation of novel allophenylnorstatine-based HIV-1 protease inhibitors incorporating high affinity P2-ligands” (Bioorg Med Chem Lett, 2010).

Assays:
[1] = test system: Human immunodeficiency virus 1; experiment: Antiviral activity against HIV1 LAI in human MT2 cells after 7 days by MTT assay; format: functional, organism-based; conditions: Human immunodeficiency virus 1, LAI, MT2, 168 h
How it was run: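 Human T-lymphoid MT-2 cells were exposed to 100 TCID50 of HIV-1LAI and cultured in the presence of each protease inhibitor. IC50 was determined by MTT assay. Values are means of at least three experiments.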

[2] = target: Protease (Human immunodeficiency virus 1, UniProt Q9YQ12); experiment: Inhibition of HIV1 protease
Chain of Protease (Q9YQ12 whole entry): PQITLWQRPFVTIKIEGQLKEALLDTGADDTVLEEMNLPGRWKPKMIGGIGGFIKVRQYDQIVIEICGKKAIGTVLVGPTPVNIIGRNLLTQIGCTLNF

[3] = test system: Human immunodeficiency virus 1; experiment: Ratio of IC50 for multi drug-resistant HIV1 isolate of subtype MM to IC50 for wild type HIV1 isolate ERS104pre; format: functional
How it was run: (§1)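 Each assay run in duplicate; values are means (±1 SD) from two or three independent experiments. Fold change is the IC50 against each drug-resistant isolate divided by the IC50 against wild-type HIV-1 ERS104pre.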

[4] = test system: Human immunodeficiency virus 1; experiment: Antiviral activity against multi drug-resistant HIV1 isolate of subtype C in PHA-stimulated human PBMC assessed as inhibition of p24 antigen production; format: functional, organism-based; conditions: Human immunodeficiency virus 1, isolate C
[5] = test system: Human immunodeficiency virus 1; experiment: Ratio of IC50 for multi drug-resistant HIV1 isolate of subtype TM to IC50 for wild type HIV1 isolate ERS104pre; format: functional; how it was run: as §1
[6] = test system: Human immunodeficiency virus 1; experiment: Antiviral activity against multi drug-resistant HIV1 isolate of subtype G in PHA-stimulated human PBMC assessed as inhibition of p24 antigen production; format: functional, organism-based; conditions: Human immunodeficiency virus 1, isolate G
[7] = test system: Human immunodeficiency virus 1; experiment: Ratio of IC50 for multi drug-resistant HIV1 isolate of subtype JSL to IC50 for wild type HIV1 isolate ERS104pre; format: functional; how it was run: as §1
[8] = test system: Human immunodeficiency virus 1; experiment: Antiviral activity against multi drug-resistant HIV1 isolate of subtype TM in PHA-stimulated human PBMC assessed as inhibition of p24 antigen production; format: functional, organism-based; conditions: Human immunodeficiency virus 1, isolate TM
[9] = test system: Human immunodeficiency virus 1; experiment: Ratio of IC50 for multi drug-resistant HIV1 isolate of subtype C to IC50 for wild type HIV1 isolate ERS104pre; format: functional; how it was run: as §1
[10] = test system: Human immunodeficiency virus 1; experiment: Antiviral activity against multi drug-resistant HIV1 isolate of subtype JSL in PHA-stimulated human PBMC assessed as inhibition of p24 antigen production; format: functional, organism-based; conditions: Human immunodeficiency virus 1, isolate JSL
[11] = test system: Human immunodeficiency virus 1; experiment: Ratio of IC50 for multi drug-resistant HIV1 isolate of subtype G to IC50 for wild type HIV1 isolate ERS104pre; format: functional; how it was run: as §1
[12] = test system: Human immunodeficiency virus 1; experiment: Antiviral activity against multi drug-resistant HIV1 isolate of subtype MM in PHA-stimulated human PBMC assessed as inhibition of p24 antigen production; format: functional, organism-based; conditions: Human immunodeficiency virus 1, isolate MM
[13] = test system: Human immunodeficiency virus 1; experiment: Antiviral activity against wild type HIV1 isolate ERS104pre in PHA-stimulated human PBMC assessed as inhibition of p24 antigen production; format: functional, organism-based; conditions: Human immunodeficiency virus 1, isolate ERS104pre

Q: With `Cc1ccccc1CNC(=O)[C@H]1N(C(=O)[C@@H](O)[C@H](Cc2ccccc2)NC(=O)O[C@@H]2C[C@@H]3CCO[C@@H]3C2)CSC1(C)C` as the compound, how does the IC50 [1] read?
A: 13 nM

Q: What about the Ki [2] of the same compound?
A: 0.29 nM

Q: What does the source list for `Cc1cc(CO)ccc1CNC(=O)[C@H]1N(C(=O)[C@@H](O)[C@H](Cc2ccccc2)NC(=O)O[C@H]2CO[C@H]3OCC[C@H]32)CSC1(C)C`?
A: IC50 [1]: 230 nM; Ki [2]: 0.31 nM

Q: How did the IC50 [1] turn out when `Cc1cc(N)ccc1CNC(=O)[C@H]1N(C(=O)[C@@H](O)[C@H](Cc2ccccc2)NC(=O)O[C@H]2CO[C@H]3OCC[C@H]32)CSC1(C)C` was run?
A: 530 nM

Q: And the Ki [2]?
A: 1.01 nM

Q: With `Cc1ccccc1CNC(=O)[C@H]1N(C[C@@H](O)[C@H](Cc2ccccc2)NC(=O)O[C@H]2CCOC2)CSC1(C)C` as the compound, how does the Ki [2] read?
A: 86.2 nM

Q: For `COc1ccc(CNC(=O)[C@H]2N(C(=O)[C@@H](O)[C@H](Cc3ccccc3)NC(=O)O[C@H]3CO[C@H]4OCC[C@H]43)CSC2(C)C)c(C)c1`, which IC50 [1] is on record?
A: 51 nM

Q: And the Ki [2]?
A: 2.03 nM

Q: `Cc1ccccc1CNC(=O)[C@H]1N(C(=O)[C@@H](O)[C@H](Cc2ccccc2)NC(=O)O[C@H]2CCOC2)CSC1(C)C` was tested. Which IC50 [1] did it give?
A: 20 nM

Q: What about the Ki [2] of the same compound?
A: 0.21 nM

Q: Which results are given for `Cc1ccccc1CNC(=O)[C@H]1N(C(=O)[C@@H](O)[C@H](Cc2ccccc2)NC(=O)O[C@H]2CO[C@H]3OCC[C@H]32)CSC1(C)C`?
A: Ratio IC50 [3]: 1; IC50 [4]: 61 nM; Ratio IC50 [5]: 2; IC50 [1]: 9 nM; IC50 [6]: 29 nM; Ratio IC50 [7]: 8; IC50 [8]: 64 nM; Ratio IC50 [9]: 2; IC50 [10]: 235 nM; Ratio IC50 [11]: 1; Ki [2]: 0.0052 nM; IC50 [12]: 42 nM; IC50 [13]: 31 nM

Q: Which Ki [2] does the source give for `Cc1ccccc1CNC(=O)[C@H]1N(C(=O)[C@@H](O)[C@H](Cc2ccccc2)NC(=O)O[C@@H]2C[C@@H]3OCO[C@@H]3C2)CSC1(C)C` here?
A: 0.65 nM

Q: For `Cc1ccccc1CNC(=O)[C@H]1N(C[C@@H](O)[C@H](Cc2ccccc2)NC(=O)O[C@H]2CO[C@H]3OCC[C@H]32)CSC1(C)C`, which Ki [2] is on record?
A: 2.6 nM

Q: Which “Ratio IC50” value [3] does the source give for `CC(C)CN(C[C@@H](O)[C@H](Cc1ccccc1)NC(=O)O[C@H]1CCOC1)S(=O)(=O)c1ccc(N)cc1` here?
A: 7

Q: What about the IC50 [4] of the same compound?
A: 346 nM

Q: And the “Ratio IC50” value [5]?
A: 9

Q: What about the IC50 [6] of the same compound?
A: 392 nM

Q: And the “Ratio IC50” value [7]?
A: 12

Q: And the IC50 [8]?
A: 406 nM

Q: And the “Ratio IC50” value [9]?
A: 8

Q: What about the “Ratio IC50” value [11] of the same compound?
A: 9

Q: What about the IC50 [12] of the same compound?
A: 313 nM

Q: And the IC50 [13]?
A: 45 nM

Q: Which results are given for `COC(=O)N[C@H](C(=O)N[C@@H](Cc1ccccc1)[C@@H](O)CN(Cc1ccc(-c2ccccn2)cc1)NC(=O)[C@@H](NC(=O)OC)C(C)(C)C)C(C)(C)C` [ATAZANAVIR]?
A: Ratio IC50 [3]: 13; IC50 [4]: 45 nM; Ratio IC50 [5]: 16; IC50 [6]: 29 nM; Ratio IC50 [7]: 212; IC50 [8]: 47 nM; Ratio IC50 [9]: 15; IC50 [10]: 635 nM; Ratio IC50 [11]: 10; IC50 [12]: 40 nM; IC50 [13]: 3 nM

Q: `Cc1ccccc1CNC(=O)[C@H]1N(C(=O)[C@@H](O)[C@H](Cc2ccccc2)NC(=O)O[C@@H]2CCOCOC2)CSC1(C)C` was tested. Which Ki [2] did it give?
A: 0.78 nM
